The source of these data is ChEMBL document CHEMBL3745708, “Design of α7 nicotinic acetylcholine receptor ligands using the (het)Aryl-1,2,3-triazole core: Synthesis, in vitro evaluation and SAR studies” (Eur J Med Chem, 2016).

Usually Ki stands for a dissociation constant, usually derived from enzyme kinetics or from competition with a known ligand. The Kd is the free concentration of one partner at which half of the binding sites on the other are occupied at equilibrium, for simple one-to-one binding. Read a low Kd as higher affinity.

Test [1] concerns the target Neuronal acetylcholine receptor subunit alpha-7 (Rattus norvegicus, UniProt Q05941). The experiment in a line: Displacement of [125I]alpha-bungarotoxin from alpha7 nAchR in rat frontal cortices. In outline: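 Competition binding against [125I]-α-bungarotoxin as reference radioligand at α7 nAChR. IC50 read graphically for each compound, then converted to Ki.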
Test [2] concerns the target Neuronal acetylcholine receptor; alpha4/beta2 (Homo sapiens, UniProt P17787+P43681). The experiment in a line: Displacement of [3H]cytisine from human recombinant alpha4beta2 nicotinic receptor expressed in SH-SY5Y cells after 120 mins by scintillation counting. It counts as cell-based. A digest of the protocol: (§1)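 Selectivity binding run by an outside contract lab on cells transfected with the human recombinant receptor. Reference radioligands: [3H]cytisine for α4β2 and [3H]BRL 43694 for 5-HT3.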
Background: Loss of bound radioactivity is the signal in a displacement assay; it reports binding, not function.

Test [3] deals with T1, 5-hydroxytryptamine receptor 3A (Homo sapiens, UniProt P46098).
T1 sequence (P46098 whole entry): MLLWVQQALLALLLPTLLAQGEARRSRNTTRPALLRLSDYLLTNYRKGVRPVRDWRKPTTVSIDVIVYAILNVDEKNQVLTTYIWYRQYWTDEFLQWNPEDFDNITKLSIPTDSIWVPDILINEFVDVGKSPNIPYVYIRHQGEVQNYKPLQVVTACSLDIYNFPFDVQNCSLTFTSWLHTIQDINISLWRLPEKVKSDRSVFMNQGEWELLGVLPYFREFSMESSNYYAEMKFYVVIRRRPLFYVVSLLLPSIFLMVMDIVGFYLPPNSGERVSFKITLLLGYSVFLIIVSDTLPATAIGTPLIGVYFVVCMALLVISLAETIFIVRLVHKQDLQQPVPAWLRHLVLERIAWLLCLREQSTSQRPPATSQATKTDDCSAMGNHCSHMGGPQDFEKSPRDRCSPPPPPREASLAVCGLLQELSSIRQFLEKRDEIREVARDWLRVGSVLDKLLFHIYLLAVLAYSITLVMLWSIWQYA
The experiment in a line: Displacement of [3H]BRL 43694 from human 5-HT3 receptor expressed in CHO cells after 120 mins by scintillation counting. The class given is cell-based. A digest of the protocol: as §1

Chain of Neuronal acetylcholine receptor; alpha4/beta2 (P17787 whole entry): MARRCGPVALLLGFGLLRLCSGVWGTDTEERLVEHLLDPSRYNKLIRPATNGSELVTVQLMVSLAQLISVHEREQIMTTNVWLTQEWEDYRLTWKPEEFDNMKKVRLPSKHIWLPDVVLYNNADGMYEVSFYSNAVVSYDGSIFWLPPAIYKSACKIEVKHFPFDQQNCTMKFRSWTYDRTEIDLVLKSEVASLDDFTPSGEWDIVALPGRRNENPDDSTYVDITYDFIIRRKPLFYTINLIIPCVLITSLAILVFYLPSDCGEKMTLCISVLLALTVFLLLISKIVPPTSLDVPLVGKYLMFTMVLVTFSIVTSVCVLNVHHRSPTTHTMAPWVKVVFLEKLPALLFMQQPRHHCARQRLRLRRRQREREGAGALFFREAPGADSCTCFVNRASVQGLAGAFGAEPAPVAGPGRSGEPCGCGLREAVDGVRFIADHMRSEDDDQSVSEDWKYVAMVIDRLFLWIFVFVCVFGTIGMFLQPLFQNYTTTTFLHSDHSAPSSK
Chain of Neuronal acetylcholine receptor; alpha4/beta2 (P43681 whole entry): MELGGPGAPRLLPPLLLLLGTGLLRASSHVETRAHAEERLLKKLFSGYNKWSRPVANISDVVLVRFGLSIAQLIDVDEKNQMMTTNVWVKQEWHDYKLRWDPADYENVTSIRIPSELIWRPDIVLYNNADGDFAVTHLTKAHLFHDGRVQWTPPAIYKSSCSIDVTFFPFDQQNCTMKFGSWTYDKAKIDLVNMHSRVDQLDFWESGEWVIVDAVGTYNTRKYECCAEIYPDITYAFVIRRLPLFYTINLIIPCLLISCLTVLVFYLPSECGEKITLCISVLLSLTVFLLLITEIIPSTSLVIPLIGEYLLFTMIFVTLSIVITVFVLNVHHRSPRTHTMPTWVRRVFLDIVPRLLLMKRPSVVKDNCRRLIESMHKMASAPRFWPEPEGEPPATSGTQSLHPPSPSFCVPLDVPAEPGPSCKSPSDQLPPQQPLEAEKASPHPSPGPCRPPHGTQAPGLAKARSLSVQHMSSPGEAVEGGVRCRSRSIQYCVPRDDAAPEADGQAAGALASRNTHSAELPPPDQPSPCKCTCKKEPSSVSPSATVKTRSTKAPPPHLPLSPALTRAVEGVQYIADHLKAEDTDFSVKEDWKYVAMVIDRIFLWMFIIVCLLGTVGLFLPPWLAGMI
Chain of Neuronal acetylcholine receptor subunit alpha-7 (Q05941 whole entry): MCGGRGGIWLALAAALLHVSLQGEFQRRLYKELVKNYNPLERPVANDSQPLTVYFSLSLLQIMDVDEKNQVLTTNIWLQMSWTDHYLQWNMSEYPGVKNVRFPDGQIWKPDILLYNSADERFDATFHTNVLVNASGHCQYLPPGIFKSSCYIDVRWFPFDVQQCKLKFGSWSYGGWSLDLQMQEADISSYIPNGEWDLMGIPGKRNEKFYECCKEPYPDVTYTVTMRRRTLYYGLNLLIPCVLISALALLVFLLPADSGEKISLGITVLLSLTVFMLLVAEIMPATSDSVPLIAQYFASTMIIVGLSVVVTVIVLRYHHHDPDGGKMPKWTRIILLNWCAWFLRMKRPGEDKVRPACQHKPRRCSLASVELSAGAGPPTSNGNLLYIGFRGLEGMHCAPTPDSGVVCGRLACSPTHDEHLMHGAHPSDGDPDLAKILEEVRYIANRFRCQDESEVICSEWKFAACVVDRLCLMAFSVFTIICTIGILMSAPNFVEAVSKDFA

In turn, `COc1ccccc1-c1cn([C@H]2CN3CCC2CC3)nn1` came in with a Ki in test [1] of 112 nM.

In turn, `COc1ccc(-n2cc(C3(O)CN4CCC3CC4)nn2)cc1` (stereo not drawn) returned an inhibition constant (Ki) in test [1] greater than 1000 nM.

`O=C(N[C@@H]1CN2CCC1CC2)c1cc2ccoc2cn1`: the affinity in test [1], expressed as Ki, was 1.27 nM.

On to `OC1(c2cn(-c3ccc(Br)cc3)nn2)CN2CCC1CC2` (stereo not drawn), for which, in test [1], the Ki was greater than 1000 nM.

Turning to `COc1cccc(-c2cn([C@H]3CN4CCC3CC4)nn2)c1`, the Ki in test [2] came out at 1000 nM; in test [3], 3 nM.

Turning to `COc1ccc(-n2cc(C3(F)CN4CCC3CC4)nn2)cc1` (stereo not drawn), the inhibition constant Ki in test [1] was greater than 1000 nM.

Regarding `FCCc1ccc(-c2cn([C@H]3CN4CCC3CC4)nn2)cc1`, affinity in test [1] was put at a Ki of 230 nM.

For the compound `OCCc1ccc(-c2cn([C@H]3CN4CCC3CC4)nn2)cc1`, in test [1], affinity was put at a Ki of 130 nM.

Consider `OCc1ccc(-c2cn([C@H]3CN4CCC3CC4)nn2)cc1`, for which the inhibition constant Ki in test [1] was determined as 10 nM.

`c1cc(-c2cn([C@H]3CN4CCC3CC4)nn2)ccn1`: in test [1], the Ki stood at 141 nM.

Take `c1cc2cc(-c3cn(C4CN5CCC4CC5)nn3)ccc2[nH]1` (stereo not drawn): the Ki came out at 750 nM in test [2] and 52 nM in test [3]. The dissociation constant (Kd) in test [1] came to 120 nM.

In turn, `FCc1ccc(-c2cn([C@H]3CN4CCC3CC4)nn2)cc1` yielded a Ki in test [1] of 21 nM.

`COCOCCOc1ccc(-c2cn([C@H]3CN4CCC3CC4)nn2)cc1`: in test [1], the inhibition constant Ki amounted to 225 nM.

With `c1cc2cc(-c3cn([C@H]4CN5CCC4CC5)nn3)ccc2o1`, the values for the inhibition constant Ki in test [2] and in test [3] were 1000 nM and 3 nM, respectively.

As for `COc1ccc(-c2cn([C@H]3CN4CCC3CC4)nn2)cc1`, the inhibitory constant (Ki) in test [1] stood at 11 nM.

In test [1], `OCCOc1ccc(-c2cn([C@H]3CN4CCC3CC4)nn2)cc1` gave a Ki of 215 nM.

With `FCCOc1ccc(-c2cn([C@H]3CN4CCC3CC4)nn2)cc1`, the Ki in test [1] was 190 nM.

Turning to `Fc1ccc(-c2cn([C@H]3CN4CCC3CC4)nn2)cc1`, the inhibition constant Ki in test [1] is 15 nM.

`O=C(N[C@H]1CN2CCC1CC2)c1ccc(Cl)cc1` [PNU-282987] had a Ki in test [1] of 17 nM.
